Test results as given in ChEMBL document CHEMBL3286129, “Optimization of peptidomimetic boronates bearing a P3 bicyclic scaffold as proteasome inhibitors” (Eur J Med Chem, 2014).
Activity calls are given as the source filed them. The rule behind the calls is not given here.

Assays:
[1] = target: Chymotrypsinogen A (Bos taurus, UniProt P00766); assay: Inhibition of bovine pancreatic alpha-chymotrypsin using Suc-Leu-Leu-Val-Tyr-AMC as substrate by fluorescence assay
In short: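 Enzyme incubated at 20 °C in 50 mM Tris pH 8.0, 100 mM NaCl, 5 mM EDTA, 7.5% DMSO with varied inhibitor concentrations. Substrate hydrolysis followed for 10 min. Ki from progress curves; mean of three determinations.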

[2] = target: Proteasome Macropain subunit (Homo sapiens) (UniProt P49721); assay: Inhibition of trypsin-like activity of 20S proteasome in human erythrocytes using Boc-Leu-Arg-Arg-AMC as substrate by fluorescence assay; type: cell-based
In short: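 Human 20S proteasome 0.0025 mg/mL at 30 °C in 50 mM Tris pH 7.4, 50 mM NaCl, 0.5 mM EDTA, 0.03% SDS, 7.5% DMSO. Varied inhibitor concentrations; AMC release monitored continuously for 10 min, ex 380/em 460 nm. Ki derived from progress-curve IC50 fit.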

[3] = target: T1, Proteasome Macropain subunit MB1 (Homo sapiens, UniProt P28074); assay: Inhibition of chymotrypsin-like activity of 20S proteasome in human erythrocytes using Suc-Leu-Leu-Val-Tyr-AMC as substrate by fluorescence assay
T1 sequence (P28074 whole entry): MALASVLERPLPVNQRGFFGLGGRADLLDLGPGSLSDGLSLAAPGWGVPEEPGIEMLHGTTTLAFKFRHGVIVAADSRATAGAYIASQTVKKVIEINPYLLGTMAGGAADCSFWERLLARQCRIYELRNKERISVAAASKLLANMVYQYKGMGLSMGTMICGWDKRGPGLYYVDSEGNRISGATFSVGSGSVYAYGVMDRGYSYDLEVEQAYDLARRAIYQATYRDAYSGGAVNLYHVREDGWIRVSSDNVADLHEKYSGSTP

[4] = target: T2, Proteasome Macropain subunit MB1 (Homo sapiens) (UniProt P28074); assay: Inhibition of chymotrypsin-like activity of 20S proteasome in human erythrocytes using Suc-Leu-Leu-Val-Tyr-AMC as substrate at 20 uM by fluorescence assay relative to control
T2 sequence (whole entry): T1 sequence (P28074 whole entry)
In short: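 Single inhibitor concentration, equivalent DMSO as negative control. AMC fluorescence read at ex 380/em 460 nm; percent inhibition of ChT-L activity.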

[5] = target: T3, Proteasome component C5 (Homo sapiens, UniProt P20618); assay: Inhibition of PGPH-like activity of 20S proteasome in human erythrocytes using Z-Leu-Leu-Glu-AMC as substrate by fluorescence assay
T3 sequence (P20618 whole entry): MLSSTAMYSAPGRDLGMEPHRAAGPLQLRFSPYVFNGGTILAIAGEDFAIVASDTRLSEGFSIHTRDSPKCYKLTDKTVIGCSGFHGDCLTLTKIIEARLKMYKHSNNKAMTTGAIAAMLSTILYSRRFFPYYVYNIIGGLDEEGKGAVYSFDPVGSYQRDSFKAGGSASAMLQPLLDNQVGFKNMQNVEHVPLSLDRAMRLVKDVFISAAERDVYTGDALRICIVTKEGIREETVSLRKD
In short: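 Human 20S proteasome 0.004 mg/mL, 30 °C, 50 mM Tris pH 7.5 with 25 mM KCl, 10 mM NaCl, 1 mM MgCl2, 0.03% SDS, 5% DMSO. Ki from 4-parameter IC50 fit of progress curves, corrected to zero substrate via Km. Mean of three.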

[6] = Cytotoxicity against human prostate cancer cells assessed as cell growth at 10 uM relative to control; type: functional; settings: Cancer cell lines, read-out: Activity
In short: (§1)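 Single-concentration screen against a panel of human cancer cell lines. Each value is the mean percent growth across the cell lines of that tumour subpanel.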

[7] = Cytotoxicity against human melanoma cells assessed as cell growth at 10 uM relative to control; type: functional; settings: read-out: Activity; in short: as §1
[8] = Cytotoxicity against human colon cancer cells assessed as cell growth at 10 uM relative to control; type: functional; settings: Cancer cell lines, read-out: Activity; in short: as §1
[9] = Cytotoxicity against human breast cancer cells assessed as cell growth at 10 uM relative to control; type: functional; settings: Cancer cell lines, read-out: Activity; in short: as §1
[10] = Cytotoxicity against human leukemia cells assessed as cell growth at 10 uM relative to control; type: functional; settings: read-out: Activity; in short: as §1
[11] = Cytotoxicity against human CNSC cells assessed as cell growth at 10 uM relative to control; type: functional; settings: read-out: Activity; in short: as §1
[12] = Cytotoxicity against human ovarian cancer cells assessed as cell growth at 10 uM relative to control; type: functional; settings: Cancer cell lines, read-out: Activity; in short: as §1
[13] = Cytotoxicity against human renal cancer cells assessed as cell growth at 10 uM relative to control; type: functional; settings: Cancer cell lines, read-out: Activity; in short: as §1
[14] = Cytotoxicity against human NSCLC cells assessed as cell growth at 10 uM relative to control; type: functional; settings: read-out: Activity; in short: as §1

Chain of Proteasome Macropain subunit (Homo sapiens) (P49721 whole entry): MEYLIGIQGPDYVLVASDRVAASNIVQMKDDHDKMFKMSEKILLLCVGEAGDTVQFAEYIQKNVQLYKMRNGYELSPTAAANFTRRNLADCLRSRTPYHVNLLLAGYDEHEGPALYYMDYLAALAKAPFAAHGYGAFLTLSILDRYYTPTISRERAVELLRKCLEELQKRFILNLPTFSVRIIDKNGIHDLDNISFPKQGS

Compound	Ki [1]	inhibition [2]	Ki [3]	inhibition [4] [%]	Ki [5]	Ki ([3]; read-out: Ki) [µM]	growth at 10 µM [6] [%]	growth at 10 µM [7] [%]	growth at 10 µM [8] [%]	growth at 10 µM [9] [%]	growth at 10 µM [10] [%]	growth at 10 µM [11] [%]	growth at 10 µM [12] [%]	growth at 10 µM [13] [%]	growth at 10 µM [14] [%]
CC(C)CCNC(=O)CCn1ccc2ncccc2c1=O		inactive			Not Active	4.57									
CC(C)CCNC(=O)Cn1ccc2ccc(Br)cc2c1=O	Not Active	inactive			Not Active	2.34									
COc1cc2ccn(CCC(=O)N[C@@H](CC(C)C)B(O)O)c(=O)c2cc1OC	Not Active	inactive		> 40		0.085	98.8	63.7	90.8	56.9	59	78.3	92.6	89	90.3
CC(C)CCNC(=O)Cn1ccc2ccccc2c1=O		inactive					101	104	100	103	99.5	102	104	97.4	97.2
CC(C)CCNC(=O)CCn1ccc2ccc(Br)cc2c1=O		inactive					103	94	104	94.5	83.4	97.2	104	86.1	97.7

More lines, main results first:

Ki [1]	inhibition [2]	Ki [3]	inhibition [4] [%]	Ki [5]	Ki ([3]; read-out: Ki) [µM]	Compound	growth at 10 µM [6] [%]	growth at 10 µM [7] [%]	growth at 10 µM [8] [%]	growth at 10 µM [9] [%]	growth at 10 µM [10] [%]	growth at 10 µM [11] [%]	growth at 10 µM [12] [%]	growth at 10 µM [13] [%]	growth at 10 µM [14] [%]
Not Active	inactive					CC(C)C[C@H](NC(=O)Cn1cc(Br)c2ncccc2c1=O)B(O)O									
Not Active	inactive	Not Active	> 40	Not Active		CC(C)C[C@H](NC(=O)CCn1cc(Br)c2ncccc2c1=O)B(O)O									
